Source: PubChem BioAssay (several laboratories)
Cl transport mod = modulates chloride dependent transport by human KCC2. Q9H2X9. KCC2 cells, thallium flux FluoZin-2 fluorescence. B-score of Tl+ flux slope (higher = more flux/activation; lower = inhibition) at 10 µM. hit rate 2.2% among 190,000. AID 1456;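 active = thallium flux slope and its plate-corrected score both differing from the plate sample mean at a set confidence after two filtering rounds, in either direction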;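 note: slope of fluorescence scaled to starting intensity during 10 to 20 s after thallium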
PKD1 kinase inh = inhibitors of human PKD1 kinase; inhibition, % (concentration not given with the values); AID 797; hit rate 0.056% among 200,000; Q15139; PKD1 kinase fluorescence polarization assay; in the data active = inhibition above about 50%
ROMK mod = modulators of human ROMK potassium channel | P48048 | Tet-inducible ROMK, thallium flux fluorescence; actives lie on both sides | B-score at 10 µM | hit rate 2% among 130,000 | AID 1918;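 active = signal ratio slope over the read window, or its plate-corrected B-score, at least 3 SD from the plate mean, either direction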;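 note: B-score of the F/F0 ratio slope over 7 to 12 s after thallium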
Target sequence (P48048 whole entry, looked up): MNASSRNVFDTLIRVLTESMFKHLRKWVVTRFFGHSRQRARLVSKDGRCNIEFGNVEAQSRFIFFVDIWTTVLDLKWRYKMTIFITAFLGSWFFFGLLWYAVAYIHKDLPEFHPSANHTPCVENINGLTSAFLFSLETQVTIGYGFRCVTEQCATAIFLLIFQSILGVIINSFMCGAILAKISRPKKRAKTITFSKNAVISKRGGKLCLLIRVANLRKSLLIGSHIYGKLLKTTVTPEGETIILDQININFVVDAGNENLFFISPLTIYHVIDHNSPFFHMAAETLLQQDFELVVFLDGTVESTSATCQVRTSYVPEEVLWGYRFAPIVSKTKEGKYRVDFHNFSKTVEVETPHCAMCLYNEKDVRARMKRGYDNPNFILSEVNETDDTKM
Rad51 HR inh = blocks human Rad51 in homologous recombination; AID 1385; inhibition, % at 10 µM; hRad51 DNA strand exchange, fluorescence dequenching; Q06609; hit rate 0.085% among 200,000;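 active = inhibition above 40% at the single screening dose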
Target sequence (Q06609 whole entry, looked up): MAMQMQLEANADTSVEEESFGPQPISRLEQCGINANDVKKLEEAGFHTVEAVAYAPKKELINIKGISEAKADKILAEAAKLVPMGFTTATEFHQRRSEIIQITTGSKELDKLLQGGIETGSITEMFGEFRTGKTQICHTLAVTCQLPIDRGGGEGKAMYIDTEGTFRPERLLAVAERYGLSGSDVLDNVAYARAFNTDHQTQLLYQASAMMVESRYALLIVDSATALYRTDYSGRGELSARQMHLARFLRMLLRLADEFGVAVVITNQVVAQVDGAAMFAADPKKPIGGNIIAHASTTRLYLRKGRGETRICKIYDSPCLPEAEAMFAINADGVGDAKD
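Assay system: Human Rad51 nucleoprotein filaments preassembled on unlabelled ssDNA | Reagent: Donor/quencher-labelled 47-bp dsDNA substrate | Doses: One concentration, 10 µM final | Times: 37 °C 15-min filament assembly, 30-min compound preincubation, 15-min exchange | Technique: Fluorescein emission 520 nm, excitation 485 nm | Benchmarks: Plate control and blank wells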
ROMK retest = human ROMK channel modulation, retest confirmation; shares compounds with ROMK mod; ROMK thallium flux, fluorescence ratio; stronger effect = lower value; normalized thallium flux (F/F0 slope) at 10 µM; hit rate 54% among 3,000;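 active = Flux at 10 µM at least 3 SD below or above vehicle control mean in one or both replicates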
Large screens that a line does not name were inactive (follow-up assays come after a bar, where shown). Hits are enriched below; roughly 3% of the tested compounds scored in any of these assays.

COCCCNC(=O)c1c(N)n(/N=C/c2cccnc2)c2nc3ccccc3nc12	none (no result: Rad51 HR inh) | ROMK retest inconclusive
O=C1Nc2ccccc2OCc2c1cccc2[N+](=O)[O-]	ROMK mod 3.49 | ROMK retest 0.104
CCOC(=O)C1=C(O)C(=O)N(Cc2cccnc2)C1c1ccc(OC)cc1 (stereo not given)	none (no result: ROMK mod)
COc1ccc(CNC(=O)C2=CCN(S(=O)(=O)c3ccc(C)cc3)CC2)cc1	none (no result: PKD1 kinase inh, Rad51 HR inh)
Cc1ccc(C(=O)N2CCN(c3ccc(NC(=O)COc4ccccc4C)cc3)CC2)cc1	none
N#C/C(=C\c1ccncc1)c1nc2ccccc2[nH]1	ROMK mod -5.2 | ROMK retest 0.051
CCN1CCN(C(=O)c2ccc3c(c2)S(=O)(=O)c2ccccc2C3=O)CC1	ROMK mod 1.5 | ROMK retest inactive
O=C(NNC(=S)NC1CCCCC1)c1sc2ccccc2c1Cl	none
CCOC(=O)c1c(C)[nH]c(=S)c(C#N)c1-c1ccc(OC)cc1	none
COc1ccc(/C=C2\CCOC2=O)cc1	none (no result: ROMK mod)
c1ccc2sc(Sc3ncnc4sccc34)nc2c1	none (no result: ROMK mod) | ROMK retest inactive
COCCNC(=O)/C(C#N)=C/c1ccc(OCc2ccccc2)cc1	none (no result: ROMK mod)
COc1ccc(C(=O)CSc2nnc(-c3ccccc3)o2)cc1	none
CCOc1ccc(Br)cc1S(=O)(=O)NCc1ccncc1	none (no result: Rad51 HR inh)
Cc1c(Br)c(C(=O)NNC(=O)c2ccc(C(C)(C)C)cc2)nn1C	none (no result: PKD1 kinase inh)
O=C(C1CCN(S(=O)(=O)c2cccc3nsnc23)CC1)N1CC=C(c2ccccc2)CC1	none (no result: ROMK mod, Rad51 HR inh)
O=c1[nH]n(-c2cccc3cccnc23)c(=O)c2ccccc12	none (no result: ROMK mod)
Cc1nc(SCc2cccc(F)c2)c2oc3ccccc3c2n1	none (no result: PKD1 kinase inh, ROMK mod)
CC(=O)Nc1nnc(-c2ccc3c(c2)CCCC3)o1	none (no result: ROMK mod)
O=C(O)c1cc(N2C(=O)CCC2=O)ccc1NCc1cccnc1	none (no result: PKD1 kinase inh, ROMK mod)
CC(/C=C/c1ccco1)=N\NC(=O)c1cc(C)[nH]n1	none (no result: Cl transport mod, ROMK mod)
CCOC(=O)/C(=C/c1c(C)n(C)c2ccc([N+](=O)[O-])cc12)C(C)=O	ROMK mod -4.2 (no result: Cl transport mod) | ROMK retest 0.046
CCCCC1CCC(c2nc(-c3cccnc3)no2)CC1 (stereo not given)	none (no result: ROMK mod) | ROMK retest inactive
COCCNC(=O)C(c1ccc(O)cc1)N(C(=O)CCC(=O)Nc1nccs1)c1cccc(C)c1 (stereo not given)	none
Cc1cc(C)c2c(c1)/C(=N/NC(=O)c1cc(C)oc1C)CCC2	none (no result: Cl transport mod)
CCCCCCCCCCCCCCCCn1cc[n+](C)c1	none | ROMK retest 0.0645
O=C(CCn1c2c(c3ccccc31)CCCC2)NNC(=O)c1ccccc1C(=O)O	none (no result: PKD1 kinase inh, ROMK mod, Rad51 HR inh) | ROMK retest inactive
OC(CNC1Cc2ccccc2C1)COc1ccc(Cl)cc1 (stereo not given)	ROMK mod -5.33 (no result: PKD1 kinase inh) | ROMK retest 0.0488
CC1(C)CC(CC(=O)O)(c2ccccc2)CCO1 (stereo not given)	none (no result: ROMK mod) | ROMK retest inactive
Cc1ccc(CNc2nc(Cl)c(C#N)s2)cc1	ROMK mod 1.1 | ROMK retest inactive
CC1(C)Cc2ccccc2C(/C(=N\Nc2cccc(Cl)c2)C(N)=O)=N1	none
CC(NCC(O)COC1CCC(C(C)(C)C)CC1)c1ccccc1 (stereo not given)	ROMK mod -2.34 | ROMK retest 0.058
CN1\C(=C/C=C/C=C/C=[N+](C)C)C(C)(C)c2ccccc21	ROMK mod -3.59 (no result: Cl transport mod) | ROMK retest 0.0513
COCCN(CC(=O)NC1CCCCC1)C(=O)/C=C/C(=O)c1ccc(OC)cc1O	ROMK mod -4.97 (no result: Rad51 HR inh) | ROMK retest 0.0534
Cc1cccc2sc(N(CCCN(C)C)C(=O)CN3C(=O)c4ccccc4C3=O)nc12	none
COc1ccc(CN2CCN(CC(O)Cn3c4ccccc4c4ccccc43)CC2)cc1 (stereo not given)	ROMK mod -3.57 | ROMK retest 0.0601
O=C(O)C(Cc1cn[nH]n1)=NO	none (no result: PKD1 kinase inh, ROMK mod)
Cc1cccc(OCCn2c(S(=O)(=O)O)nc3ccccc32)c1	none (no result: ROMK mod)
O=c1c2cc(N3CCOCC3)ccc2[nH]c(=S)n1Cc1cccc(Cl)c1	none (no result: Cl transport mod, ROMK mod) | ROMK retest inactive
Cc1cc(N)c2cc(NC(=O)/C=C/c3ccccc3Cl)ccc2n1	none (no result: PKD1 kinase inh, ROMK mod) | ROMK retest 0.055
Cc1ccc(C2=N/C(=C/N3CCOCC3)C(=O)O2)cc1	none (no result: ROMK mod)
COc1ccc(CNCC(O)COc2ccc(C)cc2[N+](=O)[O-])cc1 (stereo not given)	ROMK mod -2.56 (no result: PKD1 kinase inh) | ROMK retest 0.0634
C/C(CC(=O)NC1CCCC1)=N\NC(=O)Cc1csc(N)n1	none (no result: Rad51 HR inh)
O=C(Cc1ccccc1)NCc1ccc(-n2cccc2)cc1	ROMK mod 2.5 | ROMK retest inactive
CC(=O)c1ccc(N/N=C(/C(N)=O)C2=NC(C)(C)Cc3ccccc32)cc1	ROMK mod -5.4 (no result: Rad51 HR inh) | ROMK retest 0.049
Cc1cc(NC(=O)c2noc3c2CCc2ccccc2-3)n(-c2ccccc2)n1	none (no result: ROMK mod) | ROMK retest inactive
Cc1ccc(NC(=O)COc2ccccc2CNC(C)(C)CC(C)(C)C)cc1	ROMK mod -3.6 | ROMK retest 0.05
Cc1ccc(C)c2[nH]c(=O)c(CN(CC3CCCO3)C(=S)NCc3ccco3)cc12 (stereo not given)	ROMK mod -3.52 (no result: PKD1 kinase inh) | ROMK retest inconclusive
CC(=O)N/N=C/c1ccc(OCCOc2ccc(Br)cc2)cc1	none (no result: ROMK mod, Rad51 HR inh)
Cc1nn(CC2CC2)c(=O)n1-c1ccc(Oc2ccccc2)cc1	none
O=c1[nH]cnc2scc(-c3ccc(Br)cc3)c12	none (no result: Cl transport mod)
Cc1ccc2c(c1)c1c3n2CCCNC3CCC1 (stereo not given)	ROMK mod -2.1 | ROMK retest 0.06
Cc1cccc(COCC(Cc2ccccc2)N2CCN(C(=O)c3ccc(Cl)c(Cl)c3)CCC2=O)c1 (stereo not given)	ROMK mod -2.58 | ROMK retest 0.0599
Cc1ccccc1OCC(=O)NC(=S)Nc1ccc2c3c(cccc13)CC2	none (no result: ROMK mod)
CNC(=S)Nc1cc(Cl)ccc1Oc1ccccc1	none
CCOC(=O)c1c(CSCc2ccccc2)oc2ccc(O)c(CN(C)C)c12	none (no result: PKD1 kinase inh, ROMK mod, Rad51 HR inh) | ROMK retest 0.0607
CC(=O)Nc1ccc(OCC(=O)N2CCC(Cc3ccccc3)CC2)cc1	none
Cc1c(C(=O)C(=O)NCc2cccs2)c2ccccc2n1C	none (no result: Rad51 HR inh)
Cc1cccc(-n2c(-c3csc(C)c3)n[nH]c2=S)c1	none
COc1cc(/C=N/NC(=O)C(=O)/C=C2\NC(C)(C)Cc3ccccc32)ccc1O	ROMK mod 2.15 (no result: PKD1 kinase inh) | ROMK retest inactive
COc1ccc(C2C3=C(Nc4ncnn42)c2ccccc2CCC3)cc1 (stereo not given)	none (no result: ROMK mod)
CC(C)CCN(C(=S)NC(=O)C1CCCCC1)c1c(N)n(Cc2ccccc2)c(=O)[nH]c1=O	none
CC(=O)N1CCN(C(=S)c2ccc(-c3ccc(Cl)cc3)o2)CC1	ROMK mod -2.55 | ROMK retest 0.0551
